From ChEMBL document CHEMBL4831495, “Discovery of novel BCR-ABL PROTACs based on the cereblon E3 ligase design, synthesis, and biological evaluation” (Eur J Med Chem, 2021)

Tests used:
[1] = system: K562; assay: Antitumor activity against human K562 cells xenografted in NOD-SCID mouse assessed as tumor growth inhibition at 5 mg/kg, po administered daily 10 days; conditions: 240 h, read-out: TGI
[2] = system: K562; assay: Antiproliferative activity against human K562 cells assessed as cell growth inhibition measured after 48 hrs by CCK8 assay; assay type: functional, cell-based; conditions: K562, 48 h
Summary of the method: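 Cells were seeded at 3000-20,000 per well and given 3-fold serial dilutions of compound in medium. After 2 days at 37 °C in 5% CO2, CCK-8 reagent was added for 2-4 h and absorbance was read at 450 nm.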

[3] = target: Protein cereblon/Tyrosine-protein kinase ABL1/Breakpoint cluster region protein (Homo sapiens, UniProt P00519+P11274+Q96SW2); assay: PROTAC activity at CRBN/Bcr-Abl in human K562 cells assessed as degrading activity by Western blotting analysis; assay type: cell-based
[4] = Clearance in Wistar rat at 2 mg/kg, iv by LC-MS/MS analysis; assay type: ADME, organism-based; conditions: in vivo
Summary of the method: (§1)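 Single intravenous dose of 2 mg/kg into the femoral vein of female Wistar rats, given as a solution in NMP/PEG200 (1:9, v/v). Plasma was collected by sublingual vein bleeding at 0.083, 0.25, 0.5, 1, 2, 4, 6, 8, 12 and 24 h from one group of rats (n = 3). Samples were extracted and quantified by LC-MS/MS, LOQ 2.5 ng/mL.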

[5] = Half life in Wistar rat at 2 mg/kg, iv by LC-MS/MS analysis; assay type: ADME, organism-based; conditions: in vivo
Summary of the method: as §1

[6] = Apparent volume of distribution during terminal state in Wistar rat at 2 mg/kg, iv by LC-MS/MS analysis; assay type: ADME, organism-based; conditions: in vivo, read-out: Vz
Summary of the method: as §1

[7] = AUC (0 to t) in Wistar rat at 2 mg/kg, iv by LC-MS/MS analysis; assay type: ADME, organism-based; set-up: dose 2 mg/kg; conditions: in vivo
Summary of the method: as §1

[8] = MRT (0 to t) in Wistar rat at 2 mg/kg, iv by LC-MS/MS analysis; assay type: ADME, organism-based; conditions: in vivo
Summary of the method: as §1

[9] = Cmax in Wistar rat at 2 mg/kg, iv by LC-MS/MS analysis; assay type: ADME, organism-based; set-up: route intravenous, dose 2 mg/kg; conditions: in vivo
Summary of the method: as §1

[10] = Apparent volume of distribution during steady state in Wistar rat at 2 mg/kg, iv by LC-MS/MS analysis; assay type: ADME, organism-based; conditions: in vivo, read-out: Vdss
Summary of the method: as §1

[11] = Tmax in Wistar rat at 2 mg/kg, iv by LC-MS/MS analysis; assay type: ADME, organism-based; conditions: in vivo
Summary of the method: as §1

Sequence of Protein cereblon/Tyrosine-protein kinase ABL1/Breakpoint cluster region protein (P00519 whole entry): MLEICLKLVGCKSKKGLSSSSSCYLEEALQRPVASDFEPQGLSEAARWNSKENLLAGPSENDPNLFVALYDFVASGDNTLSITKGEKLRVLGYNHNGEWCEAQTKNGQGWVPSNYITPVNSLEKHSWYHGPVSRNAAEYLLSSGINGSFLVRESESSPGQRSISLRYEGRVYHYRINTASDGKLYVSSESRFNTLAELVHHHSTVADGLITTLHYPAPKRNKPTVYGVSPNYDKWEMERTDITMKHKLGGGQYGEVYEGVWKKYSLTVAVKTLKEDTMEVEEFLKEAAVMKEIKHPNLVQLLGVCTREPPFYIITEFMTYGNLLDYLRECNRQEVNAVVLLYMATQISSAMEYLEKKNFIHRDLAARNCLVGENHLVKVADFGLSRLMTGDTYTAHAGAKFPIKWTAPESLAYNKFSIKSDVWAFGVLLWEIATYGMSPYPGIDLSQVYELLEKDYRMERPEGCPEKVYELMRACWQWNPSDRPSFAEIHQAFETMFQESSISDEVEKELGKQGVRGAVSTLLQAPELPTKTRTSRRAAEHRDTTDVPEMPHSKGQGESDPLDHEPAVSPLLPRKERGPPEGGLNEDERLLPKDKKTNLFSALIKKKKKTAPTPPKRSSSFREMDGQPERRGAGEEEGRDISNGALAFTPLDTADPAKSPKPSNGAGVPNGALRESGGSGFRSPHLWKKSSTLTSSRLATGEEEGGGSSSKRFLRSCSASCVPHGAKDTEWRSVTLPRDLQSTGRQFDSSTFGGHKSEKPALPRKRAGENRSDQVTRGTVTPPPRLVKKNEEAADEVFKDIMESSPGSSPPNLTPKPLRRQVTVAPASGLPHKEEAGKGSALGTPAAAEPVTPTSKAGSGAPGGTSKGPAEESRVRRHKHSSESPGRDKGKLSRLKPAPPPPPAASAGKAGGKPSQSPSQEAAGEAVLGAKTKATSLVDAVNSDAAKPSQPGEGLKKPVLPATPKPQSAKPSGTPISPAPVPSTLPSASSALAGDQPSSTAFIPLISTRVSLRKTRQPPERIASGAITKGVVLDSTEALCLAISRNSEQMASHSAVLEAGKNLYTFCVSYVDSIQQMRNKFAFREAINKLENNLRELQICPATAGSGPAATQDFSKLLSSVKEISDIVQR
Sequence of Protein cereblon/Tyrosine-protein kinase ABL1/Breakpoint cluster region protein (P11274 whole entry): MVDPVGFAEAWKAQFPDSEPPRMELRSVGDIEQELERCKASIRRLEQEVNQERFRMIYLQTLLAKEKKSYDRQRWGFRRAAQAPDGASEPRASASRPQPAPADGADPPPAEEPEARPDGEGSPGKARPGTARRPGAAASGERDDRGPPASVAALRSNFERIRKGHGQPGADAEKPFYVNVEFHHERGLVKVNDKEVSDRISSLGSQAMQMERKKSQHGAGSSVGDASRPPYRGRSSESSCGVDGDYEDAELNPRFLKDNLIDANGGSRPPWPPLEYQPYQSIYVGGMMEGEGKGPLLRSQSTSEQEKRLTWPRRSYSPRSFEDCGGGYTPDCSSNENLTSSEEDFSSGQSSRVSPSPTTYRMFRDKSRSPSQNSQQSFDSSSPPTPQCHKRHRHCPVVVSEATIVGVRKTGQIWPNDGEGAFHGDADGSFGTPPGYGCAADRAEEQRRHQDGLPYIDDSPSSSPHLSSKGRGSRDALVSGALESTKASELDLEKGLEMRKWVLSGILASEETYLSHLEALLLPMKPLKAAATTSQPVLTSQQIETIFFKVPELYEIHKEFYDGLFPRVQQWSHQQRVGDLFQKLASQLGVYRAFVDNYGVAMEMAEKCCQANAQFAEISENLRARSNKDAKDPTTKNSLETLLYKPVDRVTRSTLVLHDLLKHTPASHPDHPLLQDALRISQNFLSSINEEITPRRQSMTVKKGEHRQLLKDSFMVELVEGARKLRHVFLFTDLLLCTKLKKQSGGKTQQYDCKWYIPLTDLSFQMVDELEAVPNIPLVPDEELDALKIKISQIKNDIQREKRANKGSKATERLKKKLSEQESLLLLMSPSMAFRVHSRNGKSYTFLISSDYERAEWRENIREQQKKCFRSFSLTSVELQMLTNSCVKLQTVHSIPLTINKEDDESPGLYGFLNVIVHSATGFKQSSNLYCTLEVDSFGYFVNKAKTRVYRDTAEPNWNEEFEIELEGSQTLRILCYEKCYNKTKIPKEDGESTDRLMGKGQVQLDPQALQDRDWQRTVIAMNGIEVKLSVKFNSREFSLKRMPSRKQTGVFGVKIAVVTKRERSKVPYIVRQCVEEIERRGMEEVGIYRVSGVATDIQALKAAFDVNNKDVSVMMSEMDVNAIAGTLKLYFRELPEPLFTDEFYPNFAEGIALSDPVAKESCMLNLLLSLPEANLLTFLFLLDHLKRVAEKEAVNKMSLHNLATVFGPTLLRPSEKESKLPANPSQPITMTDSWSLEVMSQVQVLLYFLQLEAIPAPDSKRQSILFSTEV
Sequence of Protein cereblon/Tyrosine-protein kinase ABL1/Breakpoint cluster region protein (Q96SW2 whole entry): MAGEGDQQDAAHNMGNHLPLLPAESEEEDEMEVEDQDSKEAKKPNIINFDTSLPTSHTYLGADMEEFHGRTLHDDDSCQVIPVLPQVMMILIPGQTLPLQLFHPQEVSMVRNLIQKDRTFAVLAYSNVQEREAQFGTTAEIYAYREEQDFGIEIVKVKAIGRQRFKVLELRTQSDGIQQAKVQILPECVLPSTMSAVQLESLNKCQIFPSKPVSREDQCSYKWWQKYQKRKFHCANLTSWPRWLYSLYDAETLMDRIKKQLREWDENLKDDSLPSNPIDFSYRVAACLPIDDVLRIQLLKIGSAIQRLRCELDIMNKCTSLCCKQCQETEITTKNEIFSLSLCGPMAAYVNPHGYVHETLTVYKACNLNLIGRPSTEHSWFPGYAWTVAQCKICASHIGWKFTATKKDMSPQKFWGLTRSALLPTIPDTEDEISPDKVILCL

Row | Structure (SMILES) | IC50 [2] [nM] | DC50 [3] [nM] | also measured
1 | Cc1nc(Nc2ncc(C(=O)Nc3c(C)cccc3Cl)s2)cc(N2CCN(CCO)CC2)n1 [DASATINIB] |  |  | inhibition in vivo at 5 mg/kg [1]: 95.1%
2 | Cc1nc(Nc2ncc(C(=O)Nc3c(C)cccc3Cl)s2)cc(N2CCN(C(=O)CCCCCCNc3cccc4c3C(=O)N(C3CCC(=O)NC3=O)C4=O)CC2)n1 (stereo not given) | 1.47 | 9 | 
3 | Cc1nc(Nc2ncc(C(=O)Nc3c(C)cccc3Cl)s2)cc(N2CCN(CCCCCCOCCOCCOCCCCCC(=O)Nc3cccc4c3C(=O)N(C3CCC(=O)NC3=O)C4=O)CC2)n1 (stereo not given) | 4.1 |  | 
4 | Cc1nc(Nc2ncc(C(=O)Nc3c(C)cccc3Cl)s2)cc(N2CCN(C(=O)CSc3cccc4c3C(=O)N(C3CCC(=O)NC3=O)C4=O)CC2)n1 (stereo not given) | 3.2 | 5.6 | 
5 | Cc1nc(Nc2ncc(C(=O)Nc3c(C)cccc3Cl)s2)cc(N2CCN(C(=O)CCCCNc3cccc4c3C(=O)N(C3CCC(=O)NC3=O)C4=O)CC2)n1 (stereo not given) | 0.55 | 11 | 
6 | Cc1nc(Nc2ncc(C(=O)Nc3c(C)cccc3Cl)s2)cc(N2CCN(C(=O)CCOCCOCCNc3cccc4c3C(=O)N(C3CCC(=O)NC3=O)C4=O)CC2)n1 (stereo not given) | 8.05 | 17.5 | clearance [4]: 67.1 mL/min/kg; half-life [5]: 37.2 min; Vd [6]: 3.59 L/kg; AUC(0-t) [7]: 496 ng·h/mL; MRT last [8]: 27 min; Cmax [9]: 1140 ng/mL; Vd [10]: 1.93 L/kg; Tmax [11]: 4.8 min

The remaining compounds from weak to strong by IC50 [2], led by results:

Row | IC50 [2] [nM] | DC50 [3] [nM] | Structure (SMILES) | also measured
7 | 18.4 | 8.7 | Cc1nc(Nc2ncc(C(=O)Nc3c(C)cccc3Cl)s2)cc(N2CCN(C(=O)CCOCCNc3cccc4c3C(=O)N(C3CCC(=O)NC3=O)C4=O)CC2)n1 (stereo not given) | 
8 | 4.6 | 10.1 | Cc1nc(Nc2ncc(C(=O)Nc3c(C)cccc3Cl)s2)cc(N2CCN(CCCCC(=O)Nc3cccc4c3C(=O)N(C3CCC(=O)NC3=O)C4=O)CC2)n1 (stereo not given) | 
9 | 4.2 | 11.1 | Cc1nc(Nc2ncc(C(=O)Nc3c(C)cccc3Cl)s2)cc(N2CCN(C(=O)CCCCNc3cccc4c3CN(C3CCC(=O)NC3=O)C4=O)CC2)n1 (stereo not given) | 
10 | 2.84 | 95.4 | Cc1nc(Nc2ncc(C(=O)Nc3c(C)cccc3Cl)s2)cc(N2CCN(C(=O)CCc3cccc4c3C(=O)N(C3CCC(=O)NC3=O)C4=O)CC2)n1 (stereo not given) | 
11 | 1.22 | 10 | Cc1nc(Nc2ncc(C(=O)Nc3c(C)cccc3Cl)s2)cc(N2CCN(C(=O)CNc3cccc4c3C(=O)N(C3CCC(=O)NC3=O)C4=O)CC2)n1 (stereo not given) | 
12 | 1.03 | 125 | Cc1nc(Nc2ncc(C(=O)Nc3c(C)cccc3Cl)s2)cc(N2CCN(C(=O)CCCC(=O)Nc3cccc4c3CN(C3CCC(=O)NC3=O)C4=O)CC2)n1 (stereo not given) | 
